Measurements published in PMC9592562 (Research and Practice in Thrombosis and Haemostasis, 2022).

Key:
[1] = system: aPL from pool of plasma from 11 human patients; assay: surface plasmon resonance, aPL over immobilized biotinylated peptide; assay type: binding; conditions: shape of stabilization curves; Figures 3C, 3D, 4E
[2] = system: aPL pool sera / IIa‐8.0‐biot‐2x; assay: inhibition of aPL binding to IIa‐8.0‐biot‐2x ELISA; assay type: biochemical, human; conditions: preincubation 90 min, room temperature; 1, 10 and 100 μg/ml; n = 3–4; Figure 7A
Summary of the method: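 Pooled plasma from 11 APS patients (aPL pool sera) was preincubated for 90 min at room temperature with increasing concentrations (1, 10, 100) of monomeric peptide. It was then run in the anti-β2GP1 IgG ELISA on streptavidin-coated plates bearing the biotinylated dimeric peptide. Bound IgG was detected with anti-human secondary antibody (IRDye800CW or HRP) as fluorescence (AU) or A405. Mean ± SEM, n = 3–4.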

[3] = system: aPL pool; assay: custom immunoassay; assay type: binding, human; conditions: coated on plate (10 μg/ml); aPL pool 1/10 dilution; n = 9

Row | Sequence | sustained interaction / stability of binding with aPL [1] | inhibition of aPL binding to IIa‐8.0‐biot‐2x, monomeric peptide [2] | ability to interact with aPL compared with β2GP1 [3]
1 | VSRGGMRKKKKPLTG [Ib‐1‐biot] | neither R39‐R43‐biot nor Ib‐1‐biot have sustained interaction with aPL | – | –
2 | VSRGGMRKFICPLTG [R39‐R43] | – | failed to significantly inhibit | same ability to interact with aPL than β2GP1
